Screens deposited in PubChem BioAssay by The Scripps Research Institute Molecular Screening Center.
NR2E3 ag-1: NR2E3 agonists in two-hybrid cells, primary screen, cell-based, luminescence, CHO-S, Gal4-NCOR/VP16-NR2E3; AID 602229, 2012; 360,000 compounds, 0.35% hits; Photoreceptor-specific nuclear receptor (Homo sapiens), Q9Y5X4; inhibition of corepressor binding, % at 3.98 µM; luciferase;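 active = inhibition above the mean of all tested compounds plus 3 SD, cut at about 70% in these data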;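 also: higher means lower luciferase signal from less NR2E3 corepressor binding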
NR2E3 ag-2: inhibitors of NR2E3-RetCOR corepressor binding, primary screen, NR2E3 agonist project, biochemical, TR-FRET, GST-NR2E3, biotin-RetCOR. Photoreceptor-specific nuclear receptor (Homo sapiens), Q9Y5X4. 1536-well. AID 2300, 2010. inhibition of corepressor binding, % at 4.78 µM. 320,000 compounds, 0.12% hits;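 active = percent inhibition above the cutoff of mean plus 3 SD of all tested compounds, set per screening campaign, cut at about 20% in these data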
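Assay system: NR2E3–RetCOR corepressor complex. Quantity: 1.35 nM GST-NR2E3. Buffer or medium: pH 7.5 Tris-based buffer. Reagent: biotinylated RetCOR corepressor at 7 nM final. Schedule: 5 h at 4 °C. Detection: TR-FRET, emission read at 617 and 671 nm. Replicates: one well per compound, singlicate testing.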
PP1 inh: PP1-alpha phosphatase inhibitors, primary screen, counter-screen for PP5 inhibitor project, biochemical, fluorescence, OMFP substrate, single point | Serine/threonine-protein phosphatase PP1-alpha catalytic subunit (Homo sapiens), P62136 | purified PP1alpha | inhibition, % at 6.7 µM | 320,000 compounds, 0.9% hits;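 active = inhibition above the mean inhibition of all tested compounds plus 3 SD, computed separately for each screening campaign, cut at about 15% in these data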
PP5 primary: PP5 phosphatase inhibitors, primary screen, biochemical, fluorescence; 320,000 compounds, 0.18% hits; Serine/threonine-protein phosphatase 5 (Homo sapiens), P53041; purified PP5c, OMFP substrate fluorescence; inhibition, % at 6.7 µM; AID 1987, 2009;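 active = inhibition above the campaign's mean inhibition across all tested compounds plus 3 SD, cut at about 9.5% in these data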
Target sequence (P53041 whole entry, looked up): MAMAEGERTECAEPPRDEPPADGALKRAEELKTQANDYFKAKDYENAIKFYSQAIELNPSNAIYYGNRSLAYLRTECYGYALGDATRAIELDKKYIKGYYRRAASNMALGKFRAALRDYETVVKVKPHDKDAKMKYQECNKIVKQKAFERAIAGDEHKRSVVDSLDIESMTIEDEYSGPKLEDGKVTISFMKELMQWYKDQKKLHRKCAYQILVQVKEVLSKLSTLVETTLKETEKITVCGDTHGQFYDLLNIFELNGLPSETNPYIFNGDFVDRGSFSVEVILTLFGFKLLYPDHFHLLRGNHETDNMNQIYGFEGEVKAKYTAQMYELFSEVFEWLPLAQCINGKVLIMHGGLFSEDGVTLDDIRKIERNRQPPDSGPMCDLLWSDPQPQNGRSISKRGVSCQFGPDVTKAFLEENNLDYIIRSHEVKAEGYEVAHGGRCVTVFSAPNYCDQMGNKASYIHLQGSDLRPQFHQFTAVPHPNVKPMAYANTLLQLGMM
NR2E3 ag conf: NR2E3 agonist confirmation in cells, cell-based, luminescence, CHO-S two-hybrid. 2,300 compounds, 51% hits. inhibition, % at 3.98 µM. shares compounds with NR2E3 ag-1. CHO-S mammalian two-hybrid NR2E3-NCOR, luciferase luminescence;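 active = average inhibition above a cutoff equal to the mean inhibition of all tested compounds plus one SD, cut at about 70% in these data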
VP16 counter: GAL4-VP16 reporter modulators, confirmation, counter-screen for NR2E3 agonist project, cell-based, luminescence, CHO-S, high throughput. shares compounds with NR2E3 ag-1. CHO-S GAL4-VP16 luciferase reporter. inhibition, % at 3.98 µM. 2,300 compounds, 29% hits. AID 624379, 2012;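 active = mean inhibition above a cutoff equal to the average over all tested compounds plus one standard deviation, cut at about 70% in these data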;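 also: luciferase from a UAS reporter driven by GAL4-VP16 transactivation; higher means less reporter light so more repression of VP16 activity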
Large screens that a line does not name were inactive (follow-up assays come after a bar, where shown). An excerpt weighted towards active compounds, which were near 1.3% of everything screened.

Cc1cc(OC(=O)c2ccccc2C(F)(F)F)c([N+](=O)[O-])c(=O)[nH]1	none
CCOC(=O)c1c(C)[nH]c(C)c1C(=O)COC(=O)/C=C/c1cccc(F)c1	none
Cn1c(=O)n(C)c2cc(NS(=O)(=O)c3ccc(C(C)(C)C)cc3)ccc21	none | NR2E3 ag conf 82.4 | VP16 counter 75.6
COc1cccc(NC(=O)c2ccc3nc(C)sc3c2)c1	none
Cc1nc2c(-c3ccc(Cl)cc3)cnn2c(N)c1-c1ccc(F)cc1	none
Cc1cc(C(=O)NC2CCCc3c2cnn3-c2ccc(C)c(C)c2)n(C)n1 (centres undefined)	NR2E3 ag-1 111.2 | NR2E3 ag conf 98.3 | VP16 counter 88.4
CC(=O)N1c2ccc(S(=O)(=O)N3CCC(C(=O)N4CCN(c5ccc(Cl)cc5)CC4)CC3)cc2CC1C (centres undefined)	none | NR2E3 ag conf 77 | VP16 counter inactive
Cc1ccc(S(=O)(=O)N2CCOCC2)cc1C(=O)Nc1ccc(N2CCCCCC2)cc1	none (no result: NR2E3 ag-2, PP1 inh, PP5 primary) | NR2E3 ag conf inactive | VP16 counter inactive
O=C(OCCN1C(=O)c2cccc3c(N4CCOCC4)ccc(c23)C1=O)c1ccccc1Cl	none | NR2E3 ag conf 93 | VP16 counter 92
Cc1sc2ncnc(NCC3COc4ccccc4O3)c2c1C (centres undefined)	NR2E3 ag-1 92.2 | NR2E3 ag conf 97.2 | VP16 counter 89.1
CCOc1cc(S(=O)(=O)NCc2cccs2)ccc1Cl	none
COc1ccc(C2SCC(=O)N2C)cc1 (centres undefined)	none
O=C(Nc1nnc(C2=COCCO2)o1)c1ccc(Cl)cc1	none
Cn1c(=O)n(C)c2cc(NS(=O)(=O)c3ccc4c(c3)CCCC4)ccc21	none | NR2E3 ag conf 85.0 | VP16 counter inactive
Cc1nc(N/N=C/c2cccc(F)c2)cc(N2CCOCC2)n1	none | NR2E3 ag conf inactive | VP16 counter inactive
CC(C)(NO)/C(=N/O)c1ccc(Br)cc1	none | NR2E3 ag conf inactive | VP16 counter inactive
CCN(c1ccccc1)S(=O)(=O)c1ccc(C(=O)Nc2cc(C)ccn2)cc1	none
CCCCC[C@@H]1C=C(C(=O)O)[C@H](c2ccc(Cl)c(Cl)c2)N1S(=O)(=O)c1ccc(C)cc1	NR2E3 ag-1 81.4 (no result: NR2E3 ag-2, PP1 inh, PP5 primary) | NR2E3 ag conf 71.3 | VP16 counter inactive
COc1cccc(CCN2C(=O)CCC3=C2CCC3=O)c1	none (no result: NR2E3 ag-2, PP1 inh, PP5 primary)
Cc1sc2ncnc(NCc3ccccc3)c2c1C	none | NR2E3 ag conf 89.3 | VP16 counter 70.9
O=C(Nc1ccc2c(c1)OCO2)C1Cc2c(-c3ccccc3Oc3ccccc3)ccnc2O1 (centres undefined)	none (no result: NR2E3 ag-2, PP1 inh, PP5 primary)
CCN(CC(=O)Nc1cccc(OC)c1)c1ncnc2sc(C)c(C)c12	NR2E3 ag-1 71 | NR2E3 ag conf 88 | VP16 counter 71
Cc1ccc(NC(=O)C2=C(c3ccccc3)S(=O)(=O)CCS2(=O)=O)cc1	none
Cc1cc(CNC[C@H]2O[C@@H](n3ccc(=O)[nH]c3=O)[C@H](O)[C@@H]2O)no1	none (no result: NR2E3 ag-2, PP1 inh, PP5 primary)
CC(=O)NCCc1ccc(C(=O)COC(=O)c2cccs2)cc1	none (no result: NR2E3 ag-2, PP1 inh, PP5 primary)
CC(C)(C)c1ccc(C(=O)NNc2cc(N3CCCCC3)nc(N3CCCCC3)n2)cc1	none
COCCCn1nnnc1SCC(=O)Nc1nc2ccccc2s1	none
COc1ccc(CNS(=O)(=O)c2ccc3c(c2)CCN3C(=O)C2CC2)cc1	none | NR2E3 ag conf inactive | VP16 counter inactive
COCCN1C=C2C(=O)C(C)(OC(=O)CCC(=O)OC)C(=O)C(Br)=C2C=C1c1ccc(OC)cc1 (centres undefined)	none
COc1cccc(CNS(=O)(=O)c2ccc3c(c2)CC(C)N3C(=O)C2CC2)c1 (centres undefined)	none | NR2E3 ag conf inactive | VP16 counter inactive
O=C(Nc1ccc(Cc2ccncc2)cc1)c1ccc(S(=O)(=O)N2CCOCC2)cc1	none | NR2E3 ag conf inactive | VP16 counter inactive
Cc1cc(C(=O)COC(=O)CCc2nc3ccccc3c(=O)[nH]2)c(C)n1CC1CCCO1 (centres undefined)	none (no result: NR2E3 ag-1)
COCCCC1CCN(C(=O)c2cc(COc3ccc(C)nc3)on2)CC1	none | NR2E3 ag conf inactive | VP16 counter inactive
COc1ccc(-c2nc3ncccn3c2Nc2ccccc2)cc1	none
Nc1nc2ccc(Cl)cc2cc1C(=O)NCc1ccc(Oc2ccccc2)cc1	NR2E3 ag-1 95.0 (no result: NR2E3 ag-2, PP1 inh, PP5 primary) | NR2E3 ag conf 94.3 | VP16 counter 82.0
O=C(CNc1ccccc1F)Nc1cc(S(=O)(=O)N2CCCCC2)ccc1Cl	none
Nc1nc2c(nnn2C2CC(O)C(CO)O2)c(=O)[nH]1 (centres undefined)	none (no result: NR2E3 ag-2, PP1 inh, PP5 primary) | NR2E3 ag conf inactive | VP16 counter inactive
Cn1ncc(Cl)c1C(=O)N1CCN(c2ccc(Cl)c(Cl)c2)CC1	NR2E3 ag-1 102.6 | NR2E3 ag conf 94.7 | VP16 counter 86.4
CCOC(=O)OCC(=O)C1(O)CCC2C3CCC4=CC(=O)CCC4(C)C3C(O)CC21C (centres undefined)	none (no result: NR2E3 ag-2, PP1 inh, PP5 primary)
CCOc1cc(S(=O)(=O)NCc2ccncc2)ccc1Cl	NR2E3 ag-1 88.1 | NR2E3 ag conf 97.3 | VP16 counter 87.4
CCOC(=O)c1nn(-c2ccc(F)cc2)c(=O)c2c(N)scc12	none
Cc1cccc(OC(=O)NCCOC(=O)N(O)c2ccc(Cl)cc2)c1	NR2E3 ag-1 80.8 | NR2E3 ag conf 83.3 | VP16 counter 70.7
Cc1nnnn1/C(=C\c1ccccc1)C(=O)OCC(=O)Nc1ccc(Cl)cc1F	none | NR2E3 ag conf inactive | VP16 counter inactive
O=C(NCc1cccnc1)C(=O)NCC1OCCCN1S(=O)(=O)c1cc(F)ccc1F (centres undefined)	none (no result: NR2E3 ag-2, PP1 inh, PP5 primary)
CCN1/C(=C/C=C/c2oc3ccc(-c4ccccc4)cc3[n+]2CC)Oc2ccc(-c3ccccc3)cc21	NR2E3 ag-1 80.1 | NR2E3 ag conf 100.1 | VP16 counter 92.5
CCC(C)(C)c1ccc(Oc2ccc(N)cc2)cc1	none (no result: NR2E3 ag-2, PP1 inh, PP5 primary) | NR2E3 ag conf inactive | VP16 counter inactive
O=C(NC(=S)N1CCN(c2nc(-c3ccccc3)cs2)CC1)c1cncc(Br)c1	none | NR2E3 ag conf inactive | VP16 counter inactive
BrC(=C\c1ccccc1)/C=N/n1cnnc1	none (no result: NR2E3 ag-2, PP1 inh, PP5 primary) | NR2E3 ag conf inactive | VP16 counter inactive
CN(c1cccc(Cl)c1)S(=O)(=O)c1cccc(C(=O)NCc2ccncc2)c1	none
O=C(NCc1ccccc1Cl)c1cc(C(=O)C2CC2)c[nH]1	none | NR2E3 ag conf inactive | VP16 counter inactive
O=S(=O)(C/C(=C/CO)S(=O)(=O)c1ccccc1)c1ccccc1	none | NR2E3 ag conf inactive | VP16 counter inactive
